Measurements reported in ChEMBL document CHEMBL4130443, “Targeting breast cancer stem cells by novel HDAC3-selective inhibitors” (Eur J Med Chem, 2017).
Calls of active or inactive are those of the source. No cut-off for these calls is given here.

Assays:
[1] = target: T1, Histone deacetylase 1 (Homo sapiens, UniProt Q13547); assay: Inhibition of human HDAC1 at 1 uM using p53 (379 to 382 residues) derived fluorogenic peptide RHKKAc
Outline: (§1)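 Isoform profiling run by a commercial vendor with compounds at 1 µM. Values are percent inhibition, each the average of two determinations.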

[2] = target: Histone deacetylase 2 (Homo sapiens, UniProt Q92769); assay: Inhibition of human HDAC2 at 1 uM using p53 (379 to 382 residues) derived fluorogenic peptide RHKKAc; outline: as §1
Histone deacetylase 2, sequence (Q92769 whole entry, the tested form may be a part): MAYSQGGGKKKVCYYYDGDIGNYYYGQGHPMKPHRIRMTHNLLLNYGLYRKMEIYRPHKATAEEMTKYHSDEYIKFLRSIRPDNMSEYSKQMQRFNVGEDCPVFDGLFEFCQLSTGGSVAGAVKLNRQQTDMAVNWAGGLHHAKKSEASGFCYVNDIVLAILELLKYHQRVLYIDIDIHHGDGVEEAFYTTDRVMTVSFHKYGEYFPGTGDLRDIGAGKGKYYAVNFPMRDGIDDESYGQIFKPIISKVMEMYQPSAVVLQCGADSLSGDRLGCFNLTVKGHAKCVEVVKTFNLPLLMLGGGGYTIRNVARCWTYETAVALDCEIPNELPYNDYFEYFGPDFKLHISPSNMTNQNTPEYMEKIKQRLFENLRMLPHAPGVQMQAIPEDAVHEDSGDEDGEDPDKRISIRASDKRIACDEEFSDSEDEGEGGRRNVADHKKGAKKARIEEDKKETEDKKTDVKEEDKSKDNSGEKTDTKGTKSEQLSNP

[3] = target: Histone deacetylase 3/Nuclear receptor corepressor 2 (HDAC3/NCoR2) (Homo sapiens) (UniProt O15379+Q9Y618); assay: Inhibition of human HDAC3/NCOR2 at 1 uM using p53 (379 to 382 residues) derived fluorogenic peptide RHKKAc; format: protein-complex assay; outline: as §1
[4] = target: T1, Histone deacetylase 1; assay: Inhibition of human HDAC1 using p53 (379 to 382 residues) derived fluorogenic peptide RHKKAc
[5] = target: Histone deacetylase 3/Nuclear receptor corepressor 2 (HDAC3/NCoR2) (Homo sapiens, UniProt O15379); assay: Inhibition of human HDAC3/NCOR2 using p53 (379 to 382 residues) derived fluorogenic peptide RHKKAc; format: protein-complex assay
Histone deacetylase 3/Nuclear receptor corepressor 2 (HDAC3/NCoR2), sequence (O15379 whole entry, the tested form may be a part): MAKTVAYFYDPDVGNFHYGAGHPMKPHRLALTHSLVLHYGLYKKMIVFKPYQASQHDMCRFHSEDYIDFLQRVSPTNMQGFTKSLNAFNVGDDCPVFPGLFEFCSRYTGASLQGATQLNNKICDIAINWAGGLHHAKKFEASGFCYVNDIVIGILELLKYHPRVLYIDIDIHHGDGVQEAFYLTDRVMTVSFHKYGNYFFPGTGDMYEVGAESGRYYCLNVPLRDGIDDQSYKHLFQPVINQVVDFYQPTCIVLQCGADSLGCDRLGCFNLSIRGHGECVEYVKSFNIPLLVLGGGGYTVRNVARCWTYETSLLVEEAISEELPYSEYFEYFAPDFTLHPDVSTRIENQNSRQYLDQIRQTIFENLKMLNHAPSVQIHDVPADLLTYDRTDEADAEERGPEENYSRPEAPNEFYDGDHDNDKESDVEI
Histone deacetylase 3/Nuclear receptor corepressor 2 (HDAC3/NCoR2), sequence (Q9Y618 whole entry, further chain, the tested form may be a part): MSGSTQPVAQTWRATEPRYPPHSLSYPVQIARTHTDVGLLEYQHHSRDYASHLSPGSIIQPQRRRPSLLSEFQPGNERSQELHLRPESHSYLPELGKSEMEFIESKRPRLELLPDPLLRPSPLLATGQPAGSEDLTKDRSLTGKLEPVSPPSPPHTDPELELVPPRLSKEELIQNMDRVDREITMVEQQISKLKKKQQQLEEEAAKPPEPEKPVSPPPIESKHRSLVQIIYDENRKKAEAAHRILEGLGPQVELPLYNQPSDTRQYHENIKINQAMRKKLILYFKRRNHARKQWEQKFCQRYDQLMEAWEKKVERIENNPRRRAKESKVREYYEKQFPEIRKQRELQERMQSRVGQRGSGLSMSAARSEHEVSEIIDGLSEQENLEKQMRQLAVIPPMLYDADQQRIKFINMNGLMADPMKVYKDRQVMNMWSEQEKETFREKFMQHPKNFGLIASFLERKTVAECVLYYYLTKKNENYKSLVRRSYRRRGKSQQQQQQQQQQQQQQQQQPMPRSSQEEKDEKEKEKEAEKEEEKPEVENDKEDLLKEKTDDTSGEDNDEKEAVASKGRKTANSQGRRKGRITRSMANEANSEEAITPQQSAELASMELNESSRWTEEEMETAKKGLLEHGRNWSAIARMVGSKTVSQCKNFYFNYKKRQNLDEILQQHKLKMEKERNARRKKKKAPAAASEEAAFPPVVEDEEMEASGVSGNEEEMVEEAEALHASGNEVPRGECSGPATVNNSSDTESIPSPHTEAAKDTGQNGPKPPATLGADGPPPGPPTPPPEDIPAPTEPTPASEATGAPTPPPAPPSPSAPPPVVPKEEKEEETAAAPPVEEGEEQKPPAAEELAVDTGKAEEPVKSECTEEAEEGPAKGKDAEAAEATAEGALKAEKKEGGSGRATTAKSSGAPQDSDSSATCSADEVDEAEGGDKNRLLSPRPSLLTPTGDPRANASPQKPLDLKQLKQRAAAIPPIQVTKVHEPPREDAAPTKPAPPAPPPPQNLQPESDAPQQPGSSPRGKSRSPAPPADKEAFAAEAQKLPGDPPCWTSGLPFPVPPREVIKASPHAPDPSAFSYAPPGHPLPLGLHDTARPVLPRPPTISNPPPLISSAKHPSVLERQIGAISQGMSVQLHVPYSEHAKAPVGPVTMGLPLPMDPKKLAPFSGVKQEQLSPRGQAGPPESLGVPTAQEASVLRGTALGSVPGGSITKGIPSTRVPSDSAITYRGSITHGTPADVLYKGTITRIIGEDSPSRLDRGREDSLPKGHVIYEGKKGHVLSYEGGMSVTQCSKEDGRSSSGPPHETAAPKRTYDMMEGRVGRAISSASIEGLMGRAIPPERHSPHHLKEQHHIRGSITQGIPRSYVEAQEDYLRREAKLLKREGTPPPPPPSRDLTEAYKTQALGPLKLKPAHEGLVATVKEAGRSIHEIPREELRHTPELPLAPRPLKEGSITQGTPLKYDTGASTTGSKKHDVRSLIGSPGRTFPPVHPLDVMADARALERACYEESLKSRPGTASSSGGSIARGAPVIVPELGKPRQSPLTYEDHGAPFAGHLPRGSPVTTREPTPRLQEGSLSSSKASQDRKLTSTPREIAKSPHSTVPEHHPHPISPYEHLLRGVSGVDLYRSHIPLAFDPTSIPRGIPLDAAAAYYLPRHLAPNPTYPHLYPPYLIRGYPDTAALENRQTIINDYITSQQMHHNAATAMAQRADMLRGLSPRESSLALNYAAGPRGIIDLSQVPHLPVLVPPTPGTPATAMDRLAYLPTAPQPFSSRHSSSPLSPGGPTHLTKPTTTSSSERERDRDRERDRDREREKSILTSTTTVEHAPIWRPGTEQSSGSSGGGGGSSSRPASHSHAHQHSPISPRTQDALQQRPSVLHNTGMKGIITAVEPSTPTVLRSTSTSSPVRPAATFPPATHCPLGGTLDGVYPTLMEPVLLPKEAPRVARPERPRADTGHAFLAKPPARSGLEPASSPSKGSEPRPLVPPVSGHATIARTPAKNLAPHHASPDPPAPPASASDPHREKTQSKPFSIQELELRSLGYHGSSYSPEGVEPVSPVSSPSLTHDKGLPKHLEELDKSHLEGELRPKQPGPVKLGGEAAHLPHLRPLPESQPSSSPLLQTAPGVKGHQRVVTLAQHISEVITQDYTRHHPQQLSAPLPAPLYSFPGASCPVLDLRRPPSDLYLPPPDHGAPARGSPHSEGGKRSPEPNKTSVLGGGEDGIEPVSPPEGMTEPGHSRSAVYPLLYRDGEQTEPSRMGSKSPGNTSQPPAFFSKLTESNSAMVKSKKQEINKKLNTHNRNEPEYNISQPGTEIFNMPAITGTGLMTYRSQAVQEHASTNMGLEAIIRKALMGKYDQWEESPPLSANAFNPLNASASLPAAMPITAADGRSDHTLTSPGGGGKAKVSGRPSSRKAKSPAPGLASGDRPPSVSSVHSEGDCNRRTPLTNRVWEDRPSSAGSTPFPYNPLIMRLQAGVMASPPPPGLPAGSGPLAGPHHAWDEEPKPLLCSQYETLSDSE

[6] = target: Histone deacetylase 4 (Homo sapiens) (UniProt P56524); assay: Inhibition of human HDAC4 at 1 uM using Boc-Lys(trifluoroacetyl)-AMC substrate; outline: as §1
[7] = target: Histone deacetylase 5 (Homo sapiens) (UniProt Q9UQL6); assay: Inhibition of human HDAC5 at 1 uM using Boc-Lys(trifluoroacetyl)-AMC substrate; outline: as §1
Histone deacetylase 5 (Homo sapiens), sequence (Q9UQL6 whole entry, the tested form may be a part): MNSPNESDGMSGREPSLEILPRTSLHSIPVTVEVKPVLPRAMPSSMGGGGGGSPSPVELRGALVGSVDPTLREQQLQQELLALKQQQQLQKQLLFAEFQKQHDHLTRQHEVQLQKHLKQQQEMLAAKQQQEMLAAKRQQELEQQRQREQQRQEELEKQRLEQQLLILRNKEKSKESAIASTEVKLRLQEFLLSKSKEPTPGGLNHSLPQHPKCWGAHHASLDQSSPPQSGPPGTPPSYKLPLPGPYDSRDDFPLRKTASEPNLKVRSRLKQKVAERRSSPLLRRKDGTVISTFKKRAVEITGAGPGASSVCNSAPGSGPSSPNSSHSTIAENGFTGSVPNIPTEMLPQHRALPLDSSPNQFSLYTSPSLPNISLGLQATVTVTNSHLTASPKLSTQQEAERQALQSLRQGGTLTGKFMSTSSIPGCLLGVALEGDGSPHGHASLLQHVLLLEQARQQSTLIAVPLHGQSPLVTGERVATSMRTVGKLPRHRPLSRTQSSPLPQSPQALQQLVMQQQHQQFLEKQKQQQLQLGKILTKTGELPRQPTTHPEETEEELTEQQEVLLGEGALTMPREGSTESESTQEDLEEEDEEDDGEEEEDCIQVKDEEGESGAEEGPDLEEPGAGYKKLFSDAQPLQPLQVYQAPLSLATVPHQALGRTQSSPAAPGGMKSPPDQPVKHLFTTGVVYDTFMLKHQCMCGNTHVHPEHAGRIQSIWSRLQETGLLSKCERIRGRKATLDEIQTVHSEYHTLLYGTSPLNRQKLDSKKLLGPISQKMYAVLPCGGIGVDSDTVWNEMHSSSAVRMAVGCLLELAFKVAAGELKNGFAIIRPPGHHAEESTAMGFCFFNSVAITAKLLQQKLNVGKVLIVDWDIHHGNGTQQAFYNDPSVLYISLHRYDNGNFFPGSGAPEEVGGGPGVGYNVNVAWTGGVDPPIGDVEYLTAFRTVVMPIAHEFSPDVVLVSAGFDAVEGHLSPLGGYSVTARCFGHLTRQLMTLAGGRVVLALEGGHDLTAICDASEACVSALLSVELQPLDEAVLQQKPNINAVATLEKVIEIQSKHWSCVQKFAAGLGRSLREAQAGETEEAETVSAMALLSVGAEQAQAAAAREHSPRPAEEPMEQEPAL

[8] = target: T2, Histone deacetylase 8 (Homo sapiens) (UniProt Q9BY41); assay: Inhibition of human HDAC8 at 1 uM using p53 (379 to 382 residues) derived fluorogenic peptide RHKAcKAc; outline: as §1
T2 sequence (whole entry): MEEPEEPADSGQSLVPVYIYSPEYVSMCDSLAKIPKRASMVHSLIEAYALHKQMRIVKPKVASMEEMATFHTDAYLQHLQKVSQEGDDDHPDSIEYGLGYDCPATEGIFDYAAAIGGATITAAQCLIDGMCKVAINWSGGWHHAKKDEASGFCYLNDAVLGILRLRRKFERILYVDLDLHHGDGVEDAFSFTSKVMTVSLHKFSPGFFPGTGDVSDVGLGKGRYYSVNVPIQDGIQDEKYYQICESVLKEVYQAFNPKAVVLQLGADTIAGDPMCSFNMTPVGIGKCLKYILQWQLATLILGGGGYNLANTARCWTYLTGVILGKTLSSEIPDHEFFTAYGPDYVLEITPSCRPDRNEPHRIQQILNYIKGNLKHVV

[9] = tested on: MDA-MB-231; assay: Cytotoxicity in human MDA-MB-231 cells assessed as reduction in cell viability incubated for 24 to 72 hrs by MTT assay; format: functional, cell-based
Outline: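 MDA-MB-231 seeded 5,000 cells/well with 10% FBS, left overnight, then exposed to agents in 5% FBS for 24, 48 and 72 h. MTT added for 1 h, dye dissolved in DMSO, absorbance at 560 nm. Viability given as percent of the matching vehicle-treated control. N = 6.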

[10] = tested on: MDA-MB-231; assay: Inhibition of mammosphere formation of human MDA-MB-231 cells incubated for 7 days; conditions: MDA-MB-231, 168 h
[11] = target: Histone deacetylase 3 (Homo sapiens) (UniProt O15379); assay: Inhibition of HDAC3 in human MDA-MB-231 cells assessed as reduction in Akt phosphorylation at 0.5 to 5 uM by immunoblotting; format: cell-based
Histone deacetylase 3 (Homo sapiens), sequence (O15379 whole entry): as the sequence (O15379 whole entry, the tested form may be a part) above
Outline: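 Monolayer cells treated in 5% FBS at graded concentrations. Lysed in SDS/EDTA/Tris pH 8.1 buffer, equal protein immunoblotted with primary antibodies 1:1000 overnight at 4°C. Detected by ECL for phospho-Akt, β-catenin and histone H3 pan/H3K9 acetylation.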

[12] = tested on: MDA-MB-231; assay: Effect on beta-catenin mRNA expression in human MDA-MB-231 cells at 0.5 to 5 uM by RT-PCR method; format: cell-based; conditions: mda-mb-231, 5 µM
Outline: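 Monolayer cells treated at graded concentrations. Total RNA isolated with TRIzol. β-catenin mRNA assessed by RT-PCR with β-actin as reference.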

[13] = tested on: MDA-MB-231; assay: Inhibition of tumorogenicity of human MDA-MB-231 cells xenografted in NOD/SCID mouse injected with cells pretreated with 5 uM compound for 48 hrs assessed as reduction in tumor incidence at 100 mg/kg, po dosed via gavage once daily starting on day 2 post injection and continuing through day 12; format: functional, organism-based
Outline: (§2)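 Cells pretreated 48 h with 5 µM compound or DMSO, trypsinized and injected at 50,000 cells/0.1 ml in 50% Matrigel into the left 4th inguinal mammary fat pad of female NOD/SCID mice (N = 10 per group). Dosed 100 mg/kg by oral gavage once daily in 0.5% methylcellulose/0.1% Tween 80 in water. Caliper volume = (width² x length) x 0.52. Incidence by log-rank test, volume at day 27 by t-test.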

[14] = tested on: MDA-MB-231; assay: Induction of tumor growth dela of human MDA-MB-231 cells xenografted in NOD/SCID mouse injected with cells pretreated with 5 uM compound for 48 hrs assessed as reduction in tumor volume at 100 mg/kg, po dosed via gavage once daily starting on day 2 post injection and continuing through day 26; format: functional, organism-based; outline: as §2

T1 sequence (Q13547 whole entry, the tested form may be a part, canonical isoform): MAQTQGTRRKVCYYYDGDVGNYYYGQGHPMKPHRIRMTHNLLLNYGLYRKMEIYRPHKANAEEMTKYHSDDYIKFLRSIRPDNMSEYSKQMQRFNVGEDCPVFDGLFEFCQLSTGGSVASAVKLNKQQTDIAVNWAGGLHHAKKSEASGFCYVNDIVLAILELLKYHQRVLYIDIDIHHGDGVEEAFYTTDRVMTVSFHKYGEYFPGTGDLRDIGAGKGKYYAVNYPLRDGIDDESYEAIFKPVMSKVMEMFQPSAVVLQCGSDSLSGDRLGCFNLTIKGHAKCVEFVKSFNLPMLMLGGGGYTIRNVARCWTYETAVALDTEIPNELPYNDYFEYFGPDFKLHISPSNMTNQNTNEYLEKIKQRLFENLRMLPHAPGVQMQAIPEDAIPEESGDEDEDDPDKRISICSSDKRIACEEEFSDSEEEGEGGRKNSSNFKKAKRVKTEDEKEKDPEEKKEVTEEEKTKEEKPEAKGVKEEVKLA

CC(C)(C(=O)Nc1ccc(C(=O)Nc2ccc(F)cc2N)cc1)c1ccccc1
inhibition [1]: 8% | inhibition [2]: 5% | inhibition [3]: 87% | IC50 [4]: > 10 µM | IC50 [5]: 0.35 µM | inhibition [6]: 0% | inhibition [7]: 0% | inhibition [8]: 0% | IC50 [9]: ≥ 10 µM | IC50 [10]: 0.5 to 1 µM | inhibition [11]: Dose-dependent effect | Activity [12]: Non-Toxic | inhibition [13]: Active | Activity [14]: Active
